The target in assay [1] is T1, Camphor 5-monooxygenase (Pseudomonas putida, UniProt P00183).
T1 sequence (P00183 whole entry): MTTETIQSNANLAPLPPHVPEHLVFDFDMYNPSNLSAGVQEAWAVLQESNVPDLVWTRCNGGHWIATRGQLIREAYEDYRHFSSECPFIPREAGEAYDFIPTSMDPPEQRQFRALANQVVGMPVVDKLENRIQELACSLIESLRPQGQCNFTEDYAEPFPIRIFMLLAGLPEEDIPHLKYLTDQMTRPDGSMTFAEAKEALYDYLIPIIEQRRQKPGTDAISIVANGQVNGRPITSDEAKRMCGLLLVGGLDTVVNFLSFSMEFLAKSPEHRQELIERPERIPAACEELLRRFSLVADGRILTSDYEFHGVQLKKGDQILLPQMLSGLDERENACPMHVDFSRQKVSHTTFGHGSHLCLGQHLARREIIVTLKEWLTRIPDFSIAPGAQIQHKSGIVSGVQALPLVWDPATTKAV
The experiment in a line: Inhibition of wild type cytochrome P450cam expressed in Escherichia coli.

Assay [2] concerns the target T1, Camphor 5-monooxygenase. As to the kind of experiment: Inhibition of wild type cytochrome P450cam expressed in Escherichia coli at 1 mM. The gist of the method:
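Camphor-depleted enzyme in 100 mM potassium phosphate, with inhibitor at 1 mM added in DMSO (≤3% of volume). Incubated 15 min at 20 °C, then quenched with CH2Cl2 containing 2 mM β-thujone internal standard. Turnover was taken from the GC product/starting-material ratio and expressed as percent inhibition.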

For assay [3], the target named is T2, Camphor 5-monooxygenase (Pseudomonas putida, UniProt P00183, L244A). The experiment in a line: Inhibition of L244A mutant cytochrome P450cam expressed in Escherichia coli. Summed up:
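Camphor-depleted enzyme at 20 nM in 100 mM potassium phosphate, with inhibitor at varying amounts added in DMSO (≤3% of volume). Incubated 15 min at 20 °C, then quenched with CH2Cl2 containing 2 mM β-thujone internal standard. Product/starting-material ratio was measured by GC to give turnover, and IC50 was fitted with a Langmuir isotherm.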

The target in assay [4] is T2, Camphor 5-monooxygenase. The experiment in a line: Binding constant for L244A mutant cytochrome P450cam expressed in Escherichia coli. Particulars: read-out: Ks. The gist of the method: (§1)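 Camphor stripped from the enzyme by two elutions with 100 mM sodium phosphate over a size-exclusion column, leaving low-spin water-bound heme. 0.5 μM protein in 100 mM potassium phosphate at 37 °C, measured by difference UV spectroscopy. The 416 nm trough to 424 nm peak absorbance difference was fitted by nonlinear regression to ΔA = ΔAmax[I]/(Ks+[I]).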

Assay [5] has as its target T1, Camphor 5-monooxygenase. The experiment in a line: Binding constant for wild type cytochrome P450cam expressed in Escherichia coli. As to conditions: read-out: Ks. The gist of the method:
as §1

What is called IC50 is the concentration needed to halve the response being measured. A higher IC50 goes with lower potency. By inhibition is commonly meant the change of the read-out against control, counted positive when it falls. A high value points to a strong effect.

In turn, `c1ccc(Cn2ccnc2)cc1` [BENZYLIMIDAZOLE] registered an IC50 in assay [1] of 16 µM.

In the case of `c1cn(CC2CC2)cn1`, in assay [1], half-maximal inhibition (IC50) was put at 4 µM.

`CCCc1cncn1CC1CC1` returned an inhibition at 1000 µM in assay [2] of 60%. For the same compound, the 50% inhibitory concentration (IC50) in assay [3] is 36 µM.

On to `CCC(CC)Cn1ccnc1`, for which, in assay [1], the IC50 came to 0.8 µM.

As to `c1cn(CC2CCCCC2)cn1`, inhibition in assay [1] was half-maximal at 1.5 µM (IC50).

Regarding `CC(C)Cc1cncn1CC1CC1`, in assay [2], the inhibition at 1000 µM is 20%. The IC50 in assay [3] is 10.1 µM.

In turn, `c1ccc(Cn2cncc2C2CC2)cc1` gave an inhibition at 1000 µM in assay [2] of 30%. The same compound displayed an IC50 in assay [3] of 41 µM.

In assay [2], `CC(C)(C)Cc1cncn1C1CC1` gave an inhibition at 1000 µM of 80%. For the same compound, in assay [3], it took 129 µM to reach half-maximal inhibition (IC50).

`CCCc1cncn1C1CCCC1` displayed an inhibition at 1000 µM in assay [2] of 60%. Also, in assay [3], the IC50 was 6.5 µM.

For `CC(=O)N1CCN(c2ccc(OC[C@@H]3CO[C@@](Cn4ccnc4)(c4ccc(Cl)cc4Cl)O3)cc2)CC1` [KETOCONAZOLE], the Kd stood at 0.6 µM in assay [4] and 0.5 µM in assay [5].

The values above are taken from ChEMBL document CHEMBL1138831, “Computer-assisted design of selective imidazole inhibitors for cytochrome p450 enzymes” (J Med Chem, 2004).
